Results from ChEMBL document CHEMBL1938297, “Synthesis, radiofluorination and pharmacological evaluation of a fluoromethyl spirocyclic PET tracer for central σ1 receptors and comparison with fluoroalkyl homologs” (Bioorg Med Chem, 2012).

What was measured:
[1] = Chemical stability of the compound in 0.9% NaCl solution at pH 7.2 assessed as compound remaining after 2 hrs by radio-HPLC/TLC analysis; assay type: physicochemical; settings: read-out: Stability
Outline: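 Radiotracer incubated 120 min at 40 °C in 0.9% NaCl (pH 7.2), phosphate-saline (0.1 M sodium phosphate, 0.15 M NaCl, pH 7.2) or 0.01 M TRIS–HCl (pH 7.4 at 21 °C). Aliquots were taken at set times and analysed by radio-TLC on silica and by gradient radio-HPLC on RP-18 (MeCN/20 mM ammonium acetate, 254 nm), giving % unchanged tracer; n = 2.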

Mus musculus [2] = assay: Biodistribution in CD1 mouse small intestine at 300 kBq, iv after 120 mins by gamma counting; assay type: ADME, organism-based; settings: in vivo, 2 h
Outline: (§1)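 Female CD-1 mice received the 18F tracer iv at 300 kBq in 0.9% NaCl containing 5% ethanol; 3–6 animals per time point (5, 30, 60, 120 min p.i.). Animals anaesthetized, blood and urine collected, killed by cervical luxation, organs dissected and weighed, counted in calibrated gamma counter. %ID/g = tissue counts / initial dose counts / tissue weight; mean with SD.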

Kidney [3] = assay: Biodistribution in CD1 mouse kidney at 300 kBq, iv after 5 mins by gamma counting; assay type: ADME, organism-based; settings: in vivo; outline: as §1
[4] = Biodistribution in CD1 mouse intestinal content at 300 kBq, iv after 60 mins by gamma counting; assay type: ADME, organism-based, Intestine; settings: in vivo, 1 h; outline: as §1
Mus musculus [5] = assay: Biodistribution in CD1 mouse eye at 300 kBq, iv after 120 mins by gamma counting; assay type: ADME, organism-based; settings: in vivo, 2 h
Outline: (§2)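 Female CD-1 mice received [18F]1 (300 kBq) i.v.; 3–6 animals per time point anesthetized at 5, 30, 60 or 120 min p.i., blood and urine collected, animals euthanized by cervical dislocation, organs dissected and weighed. Radioactivity counted in a calibrated gamma counter; % ID/g = tissue counts / initial dose counts / tissue weight; means with SD.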

Cerebellum = assay: Biodistribution in CD1 mouse cerebellum at 300 kBq, iv after 120 mins by gamma counting; assay type: ADME, organism-based; settings: in vivo, 2 h; outline: as §2
Mus musculus [6] = assay: Biodistribution in CD1 mouse large intestine at 300 kBq, iv after 30 mins by gamma counting; assay type: ADME, organism-based; settings: in vivo, 0.5 h; outline: as §1
Mus musculus [7] = assay: Biodistribution in CD1 mouse gonads at 300 kBq, iv after 5 mins by gamma counting; assay type: ADME, organism-based, Gonad; settings: in vivo; outline: as §2
Blood [8] = assay: Biodistribution in CD1 mouse blood at 300 kBq, iv after 30 mins by gamma counting; assay type: ADME, organism-based; settings: in vivo, 0.5 h; outline: as §2
Mus musculus [9] = assay: Biodistribution in CD1 mouse thymus at 300 kBq, iv after 60 mins by gamma counting; assay type: ADME, organism-based; settings: in vivo, 1 h
Outline: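 Female CD-1 mice received 300 kBq of the radiotracer i.v.; 3–6 animals per time point were anaesthetised at 5, 30, 60 or 120 min p.i. Blood and urine were collected, animals were killed by cervical dislocation, and organs were dissected and weighed. Activity was counted in a calibrated gamma counter and expressed as % injected dose per g wet tissue, mean with SD.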

Mus musculus [10] = assay: Biodistribution in CD1 mouse anterior olfactory bulb in brain saggital section at 24 MBq, iv at 45 mins by autoradiography; assay type: ADME, organism-based; settings: in vivo, 0.75 h
Outline: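 Female CD-1 mouse given [18F]1 (24 MBq) i.v. and sacrificed at 45 min. Brain hemispheres frozen in isopentane (−35 °C), cut into 12 µm sagittal cryosections, thaw-mounted, air-dried and exposed to 18F-sensitive storage phosphor screens. Anterior olfactory bulb served as nontarget region for target-to-nontarget ratios.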

Kidney [11] = assay: Biodistribution in CD1 mouse kidney at 300 kBq, iv after 60 mins by gamma counting; assay type: ADME, organism-based; settings: in vivo, 1 h; outline: as §1
Blood [12] = assay: Biodistribution in CD1 mouse blood at 300 kBq, iv after 60 mins by gamma counting; assay type: ADME, organism-based; settings: in vivo, 1 h; outline: as §2
Mus musculus [13] = assay: Biodistribution in CD1 mouse fat at 300 kBq, iv after 5 mins by gamma counting; assay type: ADME, organism-based, Adipose tissue; settings: in vivo; outline: as §2
Mus musculus [14] = assay: Biodistribution in CD1 mouse adrenals at 300 kBq, iv after 5 mins by gamma counting; assay type: ADME, organism-based, Adrenal gland; settings: in vivo; outline: as §2
Liver [15] = assay: Biodistribution in CD1 mouse liver at 300 kBq, iv after 30 mins by gamma counting; assay type: ADME, organism-based; settings: in vivo, 0.5 h; outline: as §1
Pancreas = assay: Biodistribution in CD1 mouse pancreas at 300 kBq, iv after 5 mins by gamma counting; assay type: ADME, organism-based; settings: in vivo; outline: as §1
Mus musculus [16] = assay: Biodistribution in CD1 mouse thymus at 300 kBq, iv after 30 mins by gamma counting; assay type: ADME, organism-based; settings: in vivo, 0.5 h; outline: as §1
Mus musculus [17] = assay: Biodistribution in CD1 mouse small intestine at 300 kBq, iv after 30 mins by gamma counting; assay type: ADME, organism-based; settings: in vivo, 0.5 h; outline: as §1
Brain = assay: Biodistribution in CD1 mouse brain at 300 kBq, iv after 60 mins by gamma counting; assay type: ADME, organism-based; settings: in vivo, 1 h; outline: as §2
[18] = Metabolic stability in CD1 mouse brain homogenate assessed as compound remaining at 191 MBq, iv after 60 mins by radio-HPLC/TLC analysis; assay type: ADME, organism-based; settings: read-out: Stability
Outline: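 Female CD-1 mice were injected with the radiotracer via the tail vein and killed at 30 or 60 min p.i. Whole brains (n = 2 per time) were homogenised in 50 mM TRIS–HCl pH 7.4 at 4 °C and extracted twice with ice-cold acetonitrile. Concentrated extracts were analysed by radio-HPLC and radio-TLC to give % parent versus radiometabolites.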

Mus musculus [19] = assay: Biodistribution in CD1 mouse fat at 300 kBq, iv after 30 mins by gamma counting; assay type: ADME, organism-based, Adipose tissue; settings: in vivo, 0.5 h; outline: as §2
Muscle tissue = assay: Biodistribution in CD1 mouse muscle at 300 kBq, iv after 120 mins by gamma counting; assay type: ADME, organism-based; settings: in vivo, 2 h; outline: as §1
Heart = assay: Biodistribution in CD1 mouse heart at 300 kBq, iv after 5 mins by gamma counting; assay type: ADME, organism-based; settings: in vivo; outline: as §1
Lung [20] = assay: Biodistribution in CD1 mouse lung at 300 kBq, iv after 30 mins by gamma counting; assay type: ADME, organism-based; settings: in vivo, 0.5 h; outline: as §1
[21] = Octanol-phosphate buffer partition coefficient, log D of the compound at pH 7.2 by shake-flask method; assay type: physicochemical
Outline: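 Shake-flask distribution of the radioligand between n-octanol and aqueous buffer at pH 7.2, either phosphate buffer or phosphate-saline; n = 3.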

Femur = assay: Biodistribution in CD1 mouse femur at 300 kBq, iv after 60 mins by gamma counting; assay type: ADME, organism-based; settings: in vivo, 1 h; outline: as §2
[22] = Biodistribution in CD1 mouse intestinal content at 300 kBq, iv after 30 mins by gamma counting; assay type: ADME, organism-based, Intestine; settings: in vivo, 0.5 h; outline: as §1
Mus musculus [23] = assay: Biodistribution in CD1 mouse adrenals at 300 kBq, iv after 120 mins by gamma counting; assay type: ADME, organism-based, Adrenal gland; settings: in vivo, 2 h; outline: as §2
Lung [24] = assay: Biodistribution in CD1 mouse lung at 300 kBq, iv after 120 mins by gamma counting; assay type: ADME, organism-based; settings: in vivo, 2 h; outline: as §1
Blood [25] = assay: Biodistribution in CD1 mouse blood at 300 kBq, iv after 5 mins by gamma counting; assay type: ADME, organism-based; settings: in vivo; outline: as §2
Urinary bladder = assay: Biodistribution in CD1 mouse bladder at 300 kBq, iv after 60 mins by gamma counting; assay type: ADME, organism-based; settings: in vivo, 1 h; outline: as §2
Liver [26] = assay: Biodistribution in CD1 mouse liver at 300 kBq, iv after 60 mins by gamma counting; assay type: ADME, organism-based; settings: in vivo, 1 h; outline: as §1
Stomach = assay: Biodistribution in CD1 mouse stomach at 300 kBq, iv after 120 mins by gamma counting; assay type: ADME, organism-based; settings: in vivo, 2 h; outline: as §1
Mus musculus [27] = assay: Biodistribution in CD1 mouse eye at 300 kBq, iv after 30 mins by gamma counting; assay type: ADME, organism-based; settings: in vivo, 0.5 h; outline: as §2
Mus musculus [28] = assay: Biodistribution in CD1 mouse large intestine at 300 kBq, iv after 5 mins by gamma counting; assay type: ADME, organism-based; settings: in vivo; outline: as §1
Kidney [29] = assay: Biodistribution in CD1 mouse kidney at 300 kBq, iv after 120 mins by gamma counting; assay type: ADME, organism-based; settings: in vivo, 2 h; outline: as §1

Compound [18F]CC1OC2(CCN(Cc3ccccc3)CC2)c2ccccc21 (configuration not stated) has a remaining at 2 h [1] of 96.9%, a Drug uptake (Mus musculus [2]) of 25.9 % ID/g and a Drug uptake (Kidney [3]) of 14.93 % ID/g. For the same compound, the Drug uptake [4] was 0.32 % ID/g, the Drug uptake (Mus musculus [5]) was 1.53 % ID/g and the Drug uptake (Cerebellum) was 4.02 % ID/g. The Drug uptake (Mus musculus [6]) was 1.28 % ID/g, the Drug uptake (Mus musculus [7]) was 3.26 % ID/g and the Drug uptake (Blood [8]) was 0.35 % ID/g. For the same compound, the Drug uptake (Mus musculus [9]) was 2.5 % ID/g, the Drug uptake (Mus musculus [10]) was “Active” and the Drug uptake (Kidney [11]) was 6.03 % ID/g. The Drug uptake (Blood [12]) was 0.16 % ID/g, the Drug uptake (Mus musculus [13]) was 1.12 % ID/g and the Drug uptake (Mus musculus [14]) was 13.29 % ID/g. The Drug uptake (Liver [15]) was 6.68 % ID/g, the Drug uptake (Pancreas) was 11.22 % ID/g and the Drug uptake (Mus musculus [16]) was 4.83 % ID/g. It also gave a Drug uptake (Mus musculus [17]) of 18.82 % ID/g, a Drug uptake (Brain) of 2.99 % ID/g and a remaining at 1 h [18] of 79%. For the same compound, the Drug uptake (Mus musculus [19]) was 1.82 % ID/g, the Drug uptake (Muscle tissue) was 1.16 % ID/g and the Drug uptake (Heart) was 7.33 % ID/g. It also gave a Drug uptake (Lung [20]) of 8.3 % ID/g, a logD [21] of 2.45 and a Drug uptake (Femur) of 1.75 % ID/g. The Drug uptake [22] was 0.4 % ID/g, the Drug uptake (Mus musculus [23]) was 6.6 % ID/g and the Drug uptake (Lung [24]) was 6.82 % ID/g. It also gave a Drug uptake (Blood [25]) of 0.73 % ID/g, a Drug uptake (Urinary bladder) of 1.42 % ID/g and a Drug uptake (Liver [26]) of 3.98 % ID/g. It also gave a Drug uptake (Stomach) of 1.9 % ID/g, a Drug uptake (Mus musculus [27]) of 2 % ID/g and a Drug uptake (Mus musculus [28]) of 0.91 % ID/g. The Drug uptake (Kidney [29]) was 5.6 % ID/g.
